From ChEMBL document CHEMBL3286188 (J Med Chem, 2014)
Calls of active or inactive are those of the source. The rule behind the calls is not given here.

Assays:
[1] = target: T1, Estrogen receptor (Homo sapiens) (UniProt P03372); assay: Agonist activity at ER in human MCF7:WS8 cells assessed as increase in cell growth by measuring DNA level at 10^-6 M after 7 days by fluorescence analysis; format: cell-based
T1 sequence (whole entry): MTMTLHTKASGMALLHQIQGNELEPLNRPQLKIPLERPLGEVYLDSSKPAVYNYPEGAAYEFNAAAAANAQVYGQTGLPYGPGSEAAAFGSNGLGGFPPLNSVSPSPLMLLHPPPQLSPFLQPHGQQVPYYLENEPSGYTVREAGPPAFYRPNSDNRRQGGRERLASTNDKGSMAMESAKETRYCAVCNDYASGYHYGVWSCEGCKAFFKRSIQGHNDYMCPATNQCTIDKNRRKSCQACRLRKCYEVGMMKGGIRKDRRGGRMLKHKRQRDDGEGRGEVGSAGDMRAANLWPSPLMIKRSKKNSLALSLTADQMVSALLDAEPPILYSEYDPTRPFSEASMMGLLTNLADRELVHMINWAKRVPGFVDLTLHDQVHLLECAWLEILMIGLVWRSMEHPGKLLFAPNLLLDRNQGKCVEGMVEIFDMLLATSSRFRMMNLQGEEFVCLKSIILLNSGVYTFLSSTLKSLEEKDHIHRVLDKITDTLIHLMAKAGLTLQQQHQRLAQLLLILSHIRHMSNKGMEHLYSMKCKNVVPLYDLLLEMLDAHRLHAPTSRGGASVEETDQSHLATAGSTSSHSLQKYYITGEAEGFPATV
Procedure, shortened: (§1)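 MCF-7:WS8 cells kept 3 days in phenol red-free RPMI 1640 with 10% charcoal-stripped serum, then seeded at 10 000 cells/well. Next day treated with serial dilutions (10–12 to 10–6 M) or single therapeutic-level concentrations in estrogen-free medium. Medium changed every 2 days, 7 days total, triplicate points.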

[2] = target: T1, Estrogen receptor (Homo sapiens); assay: Antagonist activity at ER in human MCF7:WS8 cells assessed as inhibition of estradiol-induced cell growth by measuring DNA level after 7 days treated at highesy drug concentration by fluorescence analysis; format: cell-based
[3] = target: T1, Estrogen receptor (Homo sapiens); assay: Agonist activity at ER in human MCF7:WS8 cells assessed as increase in pS2 gene expression at 10^-6 M after 48 hrs by RT-PCR analysis; format: cell-based
Procedure, shortened: (§2)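 After 3 days estrogen starvation, MCF-7:WS8 cells were seeded at 300 000 cells/well and treated for 48 h, then harvested in Trizol. pS2, GREB1 and PgR mRNA measured by real-time PCR with primers checked by single-peak dissociation curves.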

[4] = target: T1, Estrogen receptor (Homo sapiens); assay: Agonist activity at ER in human MCF7:WS8 cells assessed as increase in GREB1 gene expression at 10^-6 M after 48 hrs by RT-PCR analysis; format: cell-based; procedure, shortened: as §2
[5] = target: T1, Estrogen receptor (Homo sapiens); assay: Agonist activity at ER in human MCF7:WS8 cells assessed as increase in PgR gene expression at 10^-6 M after 48 hrs by RT-PCR analysis; format: cell-based; procedure, shortened: as §2
[6] = target: T1, Estrogen receptor (Homo sapiens); assay: Agonist activity at ER in human MCF7:WS8 cells assessed as cell growth by measuring DNA level at 0.56 X 10^-9 M after 7 days by fluorescence analysis; format: cell-based; procedure, shortened: as §1
[7] = target: T1, Estrogen receptor (Homo sapiens); assay: Antagonist activity at ER in human MCF7:WS8 cells assessed as inhibition of estradiol-induced cell growth by measuring DNA level at 10^-6 M after 7 days by fluorescence analysis; format: cell-based
[8] = Effect on ER-alpha protein level in human MCF7:WS8 cells at 1 nM after 24 hrs by Western blot analysis; format: functional
Procedure, shortened: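 Cells estrogen-starved 3 days in phenol red-free RPMI 1640, 3 million seeded per 10 cm dish, treated 24 h. Lysates (20 μg protein by BCA) run on 4–12% Bis-Tris gels, blotted to nitrocellulose, probed with rabbit anti-ERα and anti-β-actin, detected by ECL. Densitometry normalized to β-actin, background subtracted, vehicle = 100%. Three independent experiments.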

[9] = target: T1, Estrogen receptor (Homo sapiens); assay: Antagonist activity at ER in human MCF7:WS8 cells assessed as inhibition of estradiol-induced cell growth by measuring DNA level after 7 days by fluorescence analysis; format: cell-based; settings: concentration not given here
[10] = target: T1, Estrogen receptor (Homo sapiens); assay: Agonist activity at ER in human MCF7:WS8 cells assessed as cell growth by measuring DNA level at 1.17 X 10^-9 M after 7 days by fluorescence analysis; format: cell-based; procedure, shortened: as §1

Compound	Activity [1]	inhibition [2] [%]	Activity [3]	Activity [4]	Activity [5]	Activity [6]	inhibition [7] [%]	Activity [8] [%]	inhibition [9] [%]	Activity [10]
CCC(=C(c1ccc(O)cc1)c1ccc(O)cc1)c1ccccc1	Active	20	Active	Active	Active					
CCOc1ccc2c(c1)CCCC(c1ccccc1)=C2c1ccc(O)cc1	Active	20	Active	Active	Active					
CN(C)CCOc1ccc2c(c1)CCCC(c1ccccc1)=C2c1ccc(O)cc1	Active	20	Active	Active	Active	inactive				
CCOc1ccc(C2=C(c3ccccc3)CCCc3cc(O)ccc32)cc1	Active	20	Active	Active	Active		20			
C[C@]12CC[C@@H]3c4ccc(O)cc4CC[C@H]3[C@@H]1CC[C@@H]2O [ESTRADIOL]								60		
COc1ccc2c(c1)CCCC(c1ccccc1)=C2c1ccc(O)cc1	Active	20	Active	Active	Active					
CCC(=C(c1ccc(O)cc1)c1ccc(O)cc1)c1ccc(O)cc1		20	Active	Active	Active					
CNCCOc1ccc2c(c1)CCCC(c1ccccc1)=C2c1ccc(O)cc1		10	Active	Active	Active				10	inactive
COc1ccc(C2=C(c3ccccc3)CCCc3cc(O)ccc32)cc1	Active	20	Active	Active	Active					
